The source made the active and inactive calls. No cut-off for these calls is given here.
What was measured:
HeLa [1] = test: Cytotoxicity against human HeLa cells assessed as cell viability after 24 hrs by MTT assay; assay type: functional, cell-based
In short: (§1)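 MTT viability assay. Cells were seeded at 1 × 10^4 cells/well in complete medium and grown 24 h. Medium was replaced with fresh medium containing peptide over a concentration series and incubated 24 h. MTT (5 mg/mL) was added for 4 h, formazan was dissolved in DMSO, and A490 was read. IC50 was derived from mean ± SD of three independent experiments.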

HeLa [2] = test: Drug uptake in human HeLa cells at 5 uM after 15 mins using iridium dye labeled compound by confocal microscopic method; assay type: ADME, cell-based; conditions: 0.25 h
In short: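 Peptides were labelled at the N-terminal His with [Ir(ppy)2(H2O)2]OTf: 200 μM each, mixed 1:1 in PBS, 2 h at 37 °C in the dark. HeLa cells (1 × 10^5 per dish, grown 24 h) were exposed to 5 μM labelled peptide. Live-cell confocal images were taken at 0, 5 and 15 min (excitation 403 nm, emission 500–560 nm).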

[3] = Cytotoxicity against HLF assessed as cell viability after 24 hrs by MTT assay; set-up: species or system Homo sapiens; conditions: human, hlf; in short: as §1
HUVEC = test: Cytotoxicity against HUVEC assessed as cell viability after 24 hrs by MTT assay; assay type: cell-based, Homo sapiens; conditions: human, huvec; in short: as §1
MCF7 = test: Cytotoxicity against human MCF7 cells assessed as cell viability after 24 hrs by MTT assay; assay type: functional, cell-based; in short: as §1
[4] = Hemolytic activity in mouse RBC at 0.39 to 50 uM after 1 hr; assay type: ADME, cell-based; conditions: erythrocyte
In short: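 Heparinized fresh mouse blood: RBCs were washed three times in 0.9% saline and diluted to 4.0 × 10^8 cells/mL. Peptides at various concentrations were incubated with the RBCs 1 h at 37 °C. After centrifugation at 1000 rpm for 10 min, supernatant absorbance was read at 540 nm, with 1% Triton X-100 set as 100% hemolysis.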

[5] = Cytotoxicity against human 293T cells assessed as cell viability after 24 hrs by MTT assay; assay type: cell-based, HEK-293T; conditions: human, hek-293t; in short: as §1
A549 = test: Cytotoxicity against human A549 cells assessed as cell viability after 24 hrs by MTT assay; assay type: functional, cell-based; in short: as §1

Compound	IC50 (HeLa [1])	Drug uptake (HeLa [2])	Activity [3]	Activity (HUVEC)	Activity (MCF7)	Activity [4]	Activity [5]	Activity (A549)
CC(C)C[C@@H](NC(=O)[C@@H](CCCNC(=N)N)NC(=O)[C@@H](CC(C)C)NC(=O)[C@@H](CC(C)C)NC(=O)[C@@H](CCCNC(=N)N)NC(=O)[C@@H](CCCNC(=N)N)NC(=O)[C@@H](CC(C)C)NC(=O)[C@@H](CCCNC(=N)N)NC(=O)[C@@H](CC(C)C)NC(=O)[C@@H](CC(C)C)NC(=O)[C@@H](CCCNC(=N)N)NC(=O)[C@@H](CC(C)C)NC(=O)[C@@H](CC(C)C)NC(=O)[C@@H](CCCNC(=N)N)NC(=O)CNC(=O)CNC(=O)[C@H](N)Cc1cnc[nH]1)C(N)=O	4.1 µM	Active						
H-HGGKLLKLLKKLLKLLK-NH2	3.3 µM		Toxic	Toxic	Active	Toxic	Toxic	Active
H-HGGKLLKLLKLKKLLKL-NH2	34.5 µM		Non-toxic	Non-toxic	inactive	Non-toxic	Non-toxic	inactive
